Activity calls are given as the source filed them. No cut-off for these calls is given here.
Legend:
Histamine H1 receptor = Histamine H1 receptor (Cavia porcellus, UniProt P31389); assay: H1-antihistamine activity on guinea pig ileum; assay type: functional, tissue-based; details: read-out: pA2 (converted)
Outline: (§1)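 Isolated guinea pig ileum under about 1 g tension, isotonic recording, histamine contractions. Method a: histamine curves repeated at rising antagonist levels in Tyrode; pA2 from a Schild plot of log(CR−1). Methods b/c: antagonist given 10 min (b) or 30 s (c) before double the ~50%-response histamine dose.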

Rattus norvegicus [1] = species on record: Rattus norvegicus; assay: Ability to inhibit the release of histamine in the rat peritoneal fluids by 50%; assay type: functional, organism-based
Outline: (§2)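 Rats sensitized ip with 2 mL of 1:5 rat antiserum in isotonic saline. 2 h later, 0.3 mL 5% Pontamine Sky Blue given iv, then after 30 s ip challenge with 5 mL Tyrode (heparin 50 μg/mL, ovalbumin 0.4 mg/mL). Compound ip in 1 mL saline 30 s before antigen; dose expressed as concentration in the 6 mL injected. Peritoneal fluid collected 5 min post-challenge.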

Rattus norvegicus [2] = species on record: Rattus norvegicus; assay: Ability to inhibit the release of extravasated dye in the rat peritoneal fluids by 50%; assay type: functional, organism-based; outline: as §2
[3] = target: Histamine H1 receptor (Cavia porcellus) (UniProt P31389); assay: H1-antihistamine activity on guinea pig ileum; Inactive; assay type: functional, tissue-based; outline: as §1
Histamine H1 receptor (Cavia porcellus), sequence (P31389 whole entry): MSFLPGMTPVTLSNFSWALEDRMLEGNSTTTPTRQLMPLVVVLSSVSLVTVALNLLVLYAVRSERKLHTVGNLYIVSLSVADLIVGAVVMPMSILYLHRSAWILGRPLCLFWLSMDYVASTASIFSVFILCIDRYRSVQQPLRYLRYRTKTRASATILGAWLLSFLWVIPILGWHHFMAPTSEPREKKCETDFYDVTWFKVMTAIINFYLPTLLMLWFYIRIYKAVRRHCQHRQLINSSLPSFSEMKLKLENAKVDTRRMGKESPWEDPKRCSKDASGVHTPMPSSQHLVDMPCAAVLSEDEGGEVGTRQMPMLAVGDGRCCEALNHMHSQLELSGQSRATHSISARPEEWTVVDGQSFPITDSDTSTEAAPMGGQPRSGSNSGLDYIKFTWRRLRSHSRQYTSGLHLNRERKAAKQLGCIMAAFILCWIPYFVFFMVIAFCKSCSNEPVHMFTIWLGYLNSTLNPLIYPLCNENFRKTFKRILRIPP

Histamine H1 receptor, sequence (P31389 whole entry): as above

Kb (Histamine H1 receptor)	IC50 (Rattus norvegicus [1])	IC50 (Rattus norvegicus [2])	pA2 [3]	Compound
0.001 µM	1.9 µM	5.8 µM		O=c1oc2cc(OCCCN3CCN(Cc4ccc(Cl)cc4)CC3)ccc2c(O)c1[N+](=O)[O-]
	2.6 µM	16 µM		CCCc1c(OCC(O)CN2CCN(Cc3ccc(Cl)cc3)CC2)ccc2c(O)c([N+](=O)[O-])c(=O)oc12 (stereo not drawn)
	< 2 µM	20 µM		O=c1oc2cc(OCC(O)CN3CCN(Cc4ccc(Cl)cc4)CC3)ccc2c(O)c1[N+](=O)[O-] (stereo not drawn)
	> 200 µM	29 µM		COc1ccc(CN(CCN(C)C)c2ccccn2)cc1 [PYRILAMINE]
	14 µM	83 µM		O=c1oc2cc(CN3CCN(Cc4ccc(Cl)cc4)CC3)ccc2c(O)c1[N+](=O)[O-]
100 µM	< 2 µM	13 µM		CN1CCN(CCCOc2ccc3c(O)c([N+](=O)[O-])c(=O)oc3c2)CC1
0.158 µM		100 µM		O=c1oc2cc(OCCN3CCN(Cc4ccc(Cl)cc4)CC3)ccc2c(O)c1[N+](=O)[O-]
	0.74 µM	5.8 µM	inactive	O=C(O)c1cc(=O)c2c(OCC(O)COc3cccc4oc(C(=O)O)cc(=O)c34)cccc2o1 [CROMOLYN SODIUM]
	28 µM	> 200 µM		O=c1oc2cc(OCCCN3CCN(Cc4ccccc4)CC3)ccc2c(O)c1[N+](=O)[O-]
	> 200 µM	9.1 µM		CN1CCC(=C2c3ccccc3CC(=O)c3sccc32)CC1 [KETOTIFEN]
